Source: ChEMBL document CHEMBL1154414, “In vitro and in vivo activities of T-705 against arenavirus and bunyavirus infections” (Antimicrob Agents Chemother, 2007)

Tests used:
[1] = Metabolic stability in po dosed mouse assessed as drug remaining after 6 hrs; type: ADME, organism-based; settings: in vivo, read-out: Stability
[2] = Selectivity index, ratio of CC50 for african green monkey Vero cells to EC50 for Pichinde virus An 4763; type: toxicity, cell-based; settings: read-out: Ratio CC50/EC50
Mus musculus [3] = assay: % Compound cleared in virus-infected po dosed mouse after 6 hrs; type: ADME, organism-based; settings: in vivo
[4] = Selectivity index, ratio of CC50 for african green monkey Vero 76 cells to EC50 for Punta Toro virus Adames; type: toxicity, cell-based; settings: read-out: Ratio CC50/EC50
[5] = Cytotoxicity against african green monkey Vero 76 cells assessed as cell viability after 3 to 5 days; type: cell-based; settings: chlorocebus sabaeus
[6] = Selectivity index, ratio of CC50 for african green monkey Vero 76 cells to EC50 for Sandfly fever Naples virus; type: toxicity, cell-based; settings: read-out: Ratio CC50/EC50
Syrian golden hamster = settings: in vivo, po, 72 h
[7] = Selectivity index, ratio of CC50 for african green monkey Vero 76 cells to EC50 for La Crosse virus; type: toxicity, cell-based; settings: read-out: Ratio CC50/EC50
[8] = Selectivity index, ratio of CC50 for african green monkey Vero cells to EC50 for Tacaribe virus TRVL11573; type: toxicity, cell-based; settings: read-out: Ratio CC50/EC50
[9] = Cytotoxicity against african green monkey Vero cells after 7 to 8 days by neutral-red dye uptake assay; type: cell-based; settings: chlorocebus sabaeus
In short: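 Subconfluent (50-70%) Vero cells received half-log drug dilutions without virus and were held at 37°C, 5% CO2 for 7-8 days. Cells were stained with 0.034% neutral red for 2 h, and the dye was extracted 30 min in ethanol with Sorenson's citrate buffer. Absorbance was read at 540 nm as % of untreated controls. CC50 was derived by regression.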

[10] = Selectivity index, ratio of CC50 for african green monkey Vero 76 cells to EC50 for Rift Valley fever virus MP-12; type: toxicity, cell-based; settings: read-out: Ratio CC50/EC50
Mus musculus [11] = species on record: Mus musculus; settings: in vivo, po
[12] = Selectivity index, ratio of CC50 for african green monkey Vero cells to EC50 for Junin virus Candid-1; type: toxicity, cell-based; settings: read-out: Ratio CC50/EC50

## NC(=O)c1nc(F)c[nH]c1=O [FAVIPIRAVIR]
[1]
  remaining at 6 h: 10%
[2]
  selectivity ratio: 186
Mus musculus [3]
  %Cleared: > 90%
[4]
  selectivity ratio: > 33
[5]
  CC50: > 6260 µM
[6]
  selectivity ratio: > 55
Syrian golden hamster
  LD50: 1500 mg/kg/day
[7]
  selectivity ratio: > 199
[8]
  selectivity ratio: 227
[9]
  CC50: 1110 µM
[10]
  selectivity ratio: > 196
Mus musculus [11]
  LD50: 707 mg/kg/day
[12]
  selectivity ratio: 239
